Activity calls are given as the source filed them. The rule behind the calls is not given here.

This is an account of results in ChEMBL document CHEMBL2034925, “Isoprenylated flavonoid and adipogenesis-promoting constituents of Dodonaea viscosa” (2012).

The test system of assay [1] is 3T3-L1. Kind of assay: Adipogenic activity in mouse 3T3L1 cells assessed as increase in triglyceride level at 3 uM after 8 days relative to control. In kind it is functional. The method in brief: (§1)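 3T3L1 fibroblasts grown in DMEM/10% newborn calf serum, 37 °C, 5% CO2. Two days post-confluence, differentiation induced with 2 μg/mL insulin, 1 μM dexamethasone, 125 μM IBMX in DMEM/10% FBS. Medium was then changed every two days to 10% FBS/DMEM plus 2 μg/mL insulin. Compounds added at induction and kept 8 days. Cells lysed by three freeze/thaw cycles; triglyceride measured by enzymatic kit.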

Assay [2] relates to 3T3-L1. Nature of the assay: Adipogenic activity in mouse 3T3L1 cells assessed as increase in triglyceride level at 10 uM after 8 days relative to control. The format is functional. The gist of the method: as §1
Assay [3] relates to 3T3-L1. Kind of assay: Adipogenic activity in mouse 3T3L1 cells assessed as intracellular lipid droplet accumulation at 10 to 30 uM after 8 days by oil red O staining. The format is functional, cell-based. The method in brief: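 3T3L1 fibroblasts, differentiation induced 2 days post-confluence with insulin (2 μg/mL), dexamethasone (1 μM), IBMX (125 μM) in 10% FBS/DMEM, then insulin-supplemented 10% FBS/DMEM changed every 2 days. Compounds present from induction. After 8 days of differentiation, cells stained with Oil Red O and photographed.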

Assay [4] deals with 3T3-L1. Nature of the assay: Adipogenic activity in mouse 3T3L1 cells assessed as upregulation of GLUT4 gene expression at 3 to 30 uM by RT-PCR analysis. The format is functional, cell-based. The gist of the method:
(§2)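 In differentiating 3T3L1 cells (insulin/dexamethasone/IBMX induction, compounds added at induction), total RNA extracted with TRIzol, reverse-transcribed, then quantitative PCR run with mouse primers for GLUT4 or aP2, with β-actin as reference gene.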

Assay [5] relates to 3T3-L1. Nature of the assay: Adipogenic activity in mouse 3T3L1 cells assessed as upregulation of ap2 gene expression at 3 to 30 uM by RT-PCR analysis. The format is functional, cell-based. The gist of the method:
as §2

Assay [6] concerns 3T3-L1. Kind of assay: Adipogenic activity in mouse 3T3L1 cells assessed as upregulation of GLUT4 protein expression at 3 to 10 uM by […] analysis. The format is functional, cell-based. The gist of the method: (§3)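 Differentiating 3T3L1 cells (insulin/dexamethasone/IBMX induction, compounds added at induction) harvested in RIPA buffer with protease inhibitors. Proteins resolved by SDS-PAGE and blotted onto PVDF. Blots probed with primary antibodies to GLUT4 or aP2 and β-actin, then HRP-conjugated secondary antibodies.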

The test system of assay [7] is 3T3-L1. Nature of the assay: Adipogenic activity in mouse 3T3L1 cells assessed as upregulation of ap2 protein expression at 3 to 10 uM by […] analysis. The format is functional, cell-based. The gist of the method: as §3
Assay [8] concerns 3T3-L1. Nature of the assay: Adipogenic activity in mouse 3T3L1 cells assessed as increase in triglyceride level after 8 days relative to control. The format is functional, cell-based. The method in brief: as §1
For assay [9], the system named is 3T3-L1. Nature of the assay: Adipogenic activity in mouse 3T3L1 cells assessed as increase in triglyceride level at 30 uM after 8 days relative to control. In kind it is functional. The method in brief: as §1
Assay [10] has as its system 3T3-L1. Kind of assay: Adipogenic activity in mouse 3T3L1 cells assessed as upregulation of GLUT4 protein expression at 3 to 30 uM by […] analysis. The format is functional, cell-based. The gist of the method: as §3
Assay [11] has as its system 3T3-L1. Kind of assay: Adipogenic activity in mouse 3T3L1 cells assessed as upregulation of ap2 protein expression at 3 to 30 uM by […] analysis. The format is functional, cell-based.
For assay [12], the system named is 3T3-L1. Nature of the assay: Adipogenic activity in mouse 3T3L1 cells assessed as increase in triglyceride level at 1 uM after 8 days relative to control. In kind it is functional. The method in brief:
as §1

Consider `COc1c(-c2cc(CC=C(C)C)c(O)c(CC=C(C)C)c2)oc2cc(O)cc(O)c2c1=O`, for which the Activity with 3T3-L1 [1] is given as 169.9%.
Consider `COc1c(O)cc2oc(-c3cc(CC=C(C)C)c(O)c(CC=C(C)C)c3)c(OC)c(=O)c2c1O`, for which, in the assay on 3T3-L1 [1], the Activity worked out at 256.2%.
Take `COc1c(O)cc2oc(-c3cc(CC=C(C)C)c(O)c(CCC(C)CO)c3)c(OC)c(=O)c2c1O` (stereo not drawn): the Activity in the assay on 3T3-L1 [1] turned out to be 233%; in the assay with 3T3-L1 [2], 289.8%. Moreover, the outcome in the assay on 3T3-L1 [3], in the assay with 3T3-L1 [4], in the assay with 3T3-L1 [5], in the assay on 3T3-L1 [6] and with 3T3-L1 [7] was Active.
With `COc1c(-c2ccc(O)cc2)oc2cc(O)cc(O)c2c1=O`, the result with 3T3-L1 [8] was inactive.
Still for that read-out and setting: with `COc1c(O)cc2oc(-c3ccc(O)cc3)c(OC)c(=O)c2c1O` the entry was “inactive”.
For the compound `COc1cc(O)c2c(c1)O[C@H](c1cc(O)cc(O)c1)CC2=O` [BLUMEATIN], the figures for the Activity in the assay with 3T3-L1 [1], in the assay on 3T3-L1 [2] and in the assay with 3T3-L1 [9] were 121.2%, 161.3% and 219.2%, respectively. The outcome with 3T3-L1 [3], with 3T3-L1 [4], in the assay with 3T3-L1 [5], in the assay on 3T3-L1 [10] and with 3T3-L1 [11] was Active.
Regarding `C=C(C)C(O)Cc1cc(-c2oc3cc(O)c(OC)c(O)c3c(=O)c2OC)cc(CCC(C)CO)c1O` (stereo not drawn) [DODOVISCIN A], the Activity was 138.5% with 3T3-L1 [1] and 248.3% in the assay with 3T3-L1 [2]. Further, the outcome in the assay on 3T3-L1 [3], with 3T3-L1 [4], with 3T3-L1 [5], in the assay with 3T3-L1 [6] and in the assay with 3T3-L1 [7] was Active.
With `C=C(C)C(O)Cc1cc(-c2oc3cc(O)c(OC)c(O)c3c(=O)c2OC)cc(CC=C(C)C)c1O` (stereo not drawn) [DODOVISCIN B], the Activity in the assay on 3T3-L1 [1] came to 328.1%.
`COc1c(O)cc2oc(-c3cc(CC=C(C)C)c(O)c(C[C@H](O)C(C)(C)O)c3)c(OC)c(=O)c2c1O` [DODOVISCIN D]: the figures for the Activity with 3T3-L1 [1], in the assay on 3T3-L1 [2] and in the assay on 3T3-L1 [9] were 103.2%, 117.8% and 198.2%, respectively.
Consider `COc1c(-c2cc(CC=C(C)C)c(O)c(C/C=C(\C)CO)c2)oc2cc(O)cc(O)c2c1=O` [DODOVISCIN E], for which, in the assay on 3T3-L1 [1], the Activity was 280.2%.
On to `COc1c(O)cc2oc(-c3cc(CC=C(C)C)c(O)c(C/C=C(\C)CO)c3)c(OC)c(=O)c2c1O` [DODOVISCIN G], for which the Activity in the assay with 3T3-L1 [1] is recorded as 355.7%.
Still for that read-out and setting: in the case of `COc1c(-c2cc(CC=C(C)C)c(O)c(CCC(C)CO)c2)oc2cc(O)cc(O)c2c1=O` (stereo not drawn) [DODOVISCIN H] it was 263.1%; in that of `COc1c(-c2ccc(O)c(CCC(C)CO)c2)oc2cc(O)cc(O)c2c1=O` (stereo not drawn) [DODOVISCIN I], 189.6%.
As for `CN(CCOc1ccc(CC2SC(=O)NC2=O)cc1)c1ccccn1` (stereo not drawn) [ROSIGLITAZONE], the Activity with 3T3-L1 [12] was 335.6%.
As to `COc1cc(O)c2c(c1)O[C@H](c1ccc(O)cc1)CC2=O` [SAKURANETIN], the Activity in the assay on 3T3-L1 [1] stood at 278.8%; in the assay on 3T3-L1 [2] it was 419.9%; in the assay on 3T3-L1 [9], 459.4%.
